Legend:
MDA-MB-231 [1] = experiment: Cytotoxicity against human MDA-MB-231 cells assessed as maximum inhibition of cell viability upto 198 uM incubated for 72 hrs by MTS assay relative to control; format: functional; conditions: up to 198 µM
Procedure, shortened: (§1)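 Cells seeded at 0.5 to 100 × 10^3 per well the day before drug addition, then exposed to compound for 72 h. MTS added afterwards, with a further 4 h at 37 °C, and absorbance read. Tested in duplicate at 9 serial 3.16-fold dilutions, top concentration 198 μM. MI% is the maximum inhibition of viability across the tested range.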

COLO 205 [2] = experiment: Cytotoxicity against human COLO 205 cells assessed as maximum inhibition of cell viability upto 198 uM incubated for 72 hrs by MTS assay relative to control; format: functional; conditions: up to 198 µM; procedure, shortened: as §1
HepG2 [3] = experiment: Cytotoxicity against human HepG2 cells assessed as inhibition of cell viability incubated for 72 hrs by MTS assay; format: functional, cell-based; conditions: HepG2, 72 h
Procedure, shortened: (§2)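 Cells seeded at 0.5 to 100 × 10^3 per well the day before treatment, then exposed for 72 h to 9 serial concentrations (3.16-fold dilutions, top 198 μM), in duplicate. MTS added for a final 4 h at 37 °C and absorbance read. IC50 is the concentration giving 50% loss of viability. MI% is the maximum inhibition over the tested range.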

[4] = Cytotoxicity against human ACHN-luc2 cells assessed as inhibition of cell viability incubated for 72 hrs by MTS assay; format: functional, cell-based; conditions: ACHN-luc2, 72 h; procedure, shortened: as §2
MCF7 [5] = experiment: Cytotoxicity against human MCF7 cells assessed as maximum inhibition of cell viability upto 198 uM incubated for 72 hrs by MTS assay relative to control; format: functional; conditions: up to 198 µM; procedure, shortened: as §1
K562 [6] = experiment: Cytotoxicity against human K562 cells assessed as inhibition of cell viability incubated for 72 hrs by MTS assay; format: functional, cell-based; conditions: K562, 72 h; procedure, shortened: as §2
CAKI-2 [7] = experiment: Cytotoxicity against human CAKI-2 cells assessed as inhibition of cell viability incubated for 72 hrs by MTS assay; format: functional, cell-based; conditions: CAKI-2, 72 h; procedure, shortened: as §2
MDA-MB-231 [8] = experiment: Cytotoxicity against human MDA-MB-231 cells assessed as inhibition of cell viability incubated for 72 hrs by MTS assay; format: functional, cell-based; conditions: MDA-MB-231, 72 h; procedure, shortened: as §2
MCF7 [9] = experiment: Cytotoxicity against human MCF7 cells assessed as inhibition of cell viability incubated for 72 hrs by MTS assay; format: functional, cell-based; conditions: MCF7, 72 h
[10] = Cytotoxicity against human T24/83 cells assessed as maximum inhibition of cell viability upto 198 uM incubated for 72 hrs by MTS assay relative to control; format: functional; conditions: up to 198 µM; procedure, shortened: as §1
A498 [11] = experiment: Cytotoxicity against human A498 cells assessed as inhibition of cell viability incubated for 72 hrs by MTS assay; format: functional, cell-based; conditions: A498, 72 h; procedure, shortened: as §2
MOLT-4 [12] = experiment: Cytotoxicity against human MOLT-4 cells assessed as inhibition of cell viability incubated for 72 hrs by MTS assay; format: functional, cell-based; conditions: MOLT-4, 72 h; procedure, shortened: as §2
5637 [13] = experiment: Cytotoxicity against human 5637 cells assessed as inhibition of cell viability incubated for 72 hrs by MTS assay; format: functional, cell-based; conditions: Homo sapiens, 5637, 72 h; procedure, shortened: as §2
[14] = Cytotoxicity against human T24/83 cells assessed as inhibition of cell viability incubated for 72 hrs by MTS assay; format: functional, cell-based; conditions: T24/83, 72 h; procedure, shortened: as §2
HL-60 [15] = experiment: Cytotoxicity against human HL-60 cells assessed as inhibition of cell viability incubated for 72 hrs by MTS assay; format: functional, cell-based; conditions: HL-60, 72 h; procedure, shortened: as §2
HepG2 [16] = experiment: Cytotoxicity against human HepG2 cells assessed as maximum inhibition of cell viability upto 198 uM incubated for 72 hrs by MTS assay relative to control; format: functional; conditions: up to 198 µM; procedure, shortened: as §1
CAKI-2 [17] = experiment: Cytotoxicity against human CAKI-2 cells assessed as maximum inhibition of cell viability upto 198 uM incubated for 72 hrs by MTS assay relative to control; format: functional; conditions: up to 198 µM; procedure, shortened: as §1
RL [18] = experiment: Cytotoxicity against human RL cells assessed as maximum inhibition of cell viability upto 198 uM incubated for 72 hrs by MTS assay relative to control; format: functional; conditions: up to 198 µM; procedure, shortened: as §1
5637 [19] = experiment: Cytotoxicity against human 5637 cells assessed as maximum inhibition of cell viability upto 198 uM incubated for 72 hrs by MTS assay relative to control; format: functional; conditions: up to 198 µM; procedure, shortened: as §1
KG-1 [20] = experiment: Cytotoxicity against human KG-1 cells assessed as inhibition of cell viability incubated for 72 hrs by MTS assay; format: functional, cell-based; conditions: KG-1, 72 h; procedure, shortened: as §2
HT-29 [21] = experiment: Cytotoxicity against human HT-29 cells assessed as maximum inhibition of cell viability upto 198 uM incubated for 72 hrs by MTS assay relative to control; format: functional; conditions: up to 198 µM; procedure, shortened: as §1
[22] = Cytotoxicity against human ACHN-luc2 cells assessed as maximum inhibition of cell viability upto 198 uM incubated for 72 hrs by MTS assay relative to control; format: functional; conditions: up to 198 µM; procedure, shortened: as §1
HL-60 [23] = experiment: Cytotoxicity against human HL-60 cells assessed as maximum inhibition of cell viability upto 198 uM incubated for 72 hrs by MTS assay relative to control; format: functional; conditions: up to 198 µM; procedure, shortened: as §1
PC-3 [24] = experiment: Cytotoxicity against human PC-3 cells assessed as maximum inhibition of cell viability upto 198 uM incubated for 72 hrs by MTS assay relative to control; format: functional; conditions: up to 198 µM; procedure, shortened: as §1
RL [25] = experiment: Cytotoxicity against human RL cells assessed as inhibition of cell viability incubated for 72 hrs by MTS assay; format: functional, cell-based; procedure, shortened: as §2
COLO 205 [26] = experiment: Cytotoxicity against human COLO 205 cells assessed as inhibition of cell viability incubated for 72 hrs by MTS assay; format: functional, cell-based; conditions: COLO 205, 72 h; procedure, shortened: as §2
MIA PaCa-2 [27] = experiment: Cytotoxicity against human MIA PaCa-2 cells assessed as inhibition of cell viability incubated for 72 hrs by MTS assay; format: functional, cell-based; conditions: MIA PaCa-2, 72 h; procedure, shortened: as §2
K562 [28] = experiment: Cytotoxicity against human K562 cells assessed as maximum inhibition of cell viability upto 198 uM incubated for 72 hrs by MTS assay relative to control; format: functional; conditions: up to 198 µM; procedure, shortened: as §1
A498 [29] = experiment: Cytotoxicity against human A498 cells assessed as maximum inhibition of cell viability upto 198 uM incubated for 72 hrs by MTS assay relative to control; format: functional; conditions: up to 198 µM; procedure, shortened: as §1
PC-3 [30] = experiment: Cytotoxicity against human PC-3 cells assessed as inhibition of cell viability incubated for 72 hrs by MTS assay; format: functional, cell-based; conditions: PC-3, 72 h; procedure, shortened: as §2
MOLT-4 [31] = experiment: Cytotoxicity against human MOLT-4 cells assessed as maximum inhibition of cell viability upto 198 uM incubated for 72 hrs by MTS assay relative to control; format: functional; conditions: up to 198 µM; procedure, shortened: as §1
KG-1 [32] = experiment: Cytotoxicity against human KG-1 cells assessed as maximum inhibition of cell viability upto 198 uM incubated for 72 hrs by MTS assay relative to control; format: functional; conditions: up to 198 µM; procedure, shortened: as §1
MIA PaCa-2 [33] = experiment: Cytotoxicity against human MIA PaCa-2 cells assessed as maximum inhibition of cell viability upto 198 uM incubated for 72 hrs by MTS assay relative to control; format: functional; conditions: up to 198 µM; procedure, shortened: as §1
HT-29 [34] = experiment: Cytotoxicity against human HT-29 cells assessed as inhibition of cell viability incubated for 72 hrs by MTS assay; format: functional, cell-based; conditions: HT-29, 72 h; procedure, shortened: as §2

Row | SMILES | Imax (MDA-MB-231 [1]) [%] | Imax (COLO 205 [2]) [%] | IC50 (HepG2 [3]) [µM] | IC50 [4] [µM] | Imax (MCF7 [5]) [%] | IC50 (K562 [6]) [µM] | IC50 (CAKI-2 [7]) [µM] | IC50 (MDA-MB-231 [8]) [µM] | IC50 (MCF7 [9]) [µM] | Imax [10] [%] | IC50 (A498 [11]) [µM] | IC50 (MOLT-4 [12]) [µM] | IC50 5637 [13] [µM] | IC50 [14] [µM] | IC50 (HL-60 [15]) [µM] | Imax (HepG2 [16]) [%] | Imax (CAKI-2 [17]) [%] | Imax (RL [18]) [%] | Imax 5637 [19] [%] | IC50 (KG-1 [20]) [µM] | further results
1 | Nc1ncnc2c1ncn2[C@@H]1O[C@H](CO)C[C@H]1O [CORDYCEPIN] | 59 | 24 | 77.2 | 77 | 93 | 94.4 | 94.2 | 78.6 | 45.9 | 96 | 85.4 | 85.3 | 71.6 | 99.1 | 145 | 71 | 25 | 4 | 44 | 89 | Imax (HT-29 [21]): 90%; Imax [22]: 14%; Imax (HL-60 [23]): 57%; Imax (PC-3 [24]): 70%; IC50 (RL [25]): 135 µM; IC50 (COLO 205 [26]): 108 µM; IC50 (MIA PaCa-2 [27]): 76.8 µM; Imax (K562 [28]): 70%; Imax (A498 [29]): 18%; IC50 (PC-3 [30]): 85.3 µM; Imax (MOLT-4 [31]): 77%; Imax (KG-1 [32]): 92%; Imax (MIA PaCa-2 [33]): 87%; IC50 (HT-29 [34]): 26.3 µM
2 | C[C@H](NP(=O)(OC[C@@H]1C[C@@H](O)[C@H](n2cnc3c(N)ncnc32)O1)Oc1ccccc1)C(=O)OCc1ccccc1 (stereo partly drawn) [FOSDESDENOSINE SIPALABENAMIDE] | 79 | 87 | 25.2 | 112 | 90 | 10.3 | 102 | 19.4 | 3.69 | 92 | 58.1 | 4.67 | 47.5 | 31.4 | 38.4 | 80 | 78 | 94 | 100 | 23.5 | Imax (HT-29 [21]): 96%; Imax [22]: 62%; Imax (HL-60 [23]): 101%; Imax (PC-3 [24]): 74%; IC50 (RL [25]): 34.6 µM; IC50 (COLO 205 [26]): 27.8 µM; IC50 (MIA PaCa-2 [27]): 7.41 µM; Imax (K562 [28]): 83%; Imax (A498 [29]): 82%; IC50 (PC-3 [30]): 51.2 µM; Imax (MOLT-4 [31]): 96%; Imax (KG-1 [32]): 92%; Imax (MIA PaCa-2 [33]): 95%; IC50 (HT-29 [34]): 9.47 µM

— ChEMBL document CHEMBL5550111, “Design, synthesis and biological evaluation of aryloxy thiophosphoramidate triesters of anticancer nucleoside analogues” (Bioorg Med Chem, 2024)
